The source of these data is ChEMBL document CHEMBL1158767, “Cytotoxic steroidal saponins from the rhizomes of Asparagus oligoclonos” (J Nat Prod, 2005).

In brackets after ≈: the same amount, converted by molar mass.

Common to all, as to type: functional, cell-based
The test system of experiment [1] is XF498. Kind of experiment: Cytotoxicity against human XF498 cells by SRB assay. A digest of the protocol: (§1)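 Standard sulforhodamine B assay on a panel of human tumour lines: A549 lung carcinoma, SK-OV-3 ovarian adenocarcinoma (from malignant ascites), SK-MEL-2 malignant melanoma (skin metastasis, thigh), XF-498 central nervous system tumour, and HCT 15 colon adenocarcinoma. Testing was done by an external pharmacology group.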
On the technique in general: Sulforhodamine B stains cellular protein and so reports cell mass.

Experiment [2] relates to HCT-15. Kind of experiment: Cytotoxicity against human HCT15 cells by SRB assay. The method in brief:
as §1

Experiment [3] deals with A549. Briefly: Cytotoxicity against human A549 cells by SRB assay.
For experiment [4], the system named is SK-MEL-2. Briefly: Cytotoxicity against human SK-MEL-2 cells by SRB assay. A digest of the protocol: as §1
Experiment [5] has as its system SK-OV-3. Briefly: Cytotoxicity against human SKOV3 cells by SRB assay. The method in brief:
as §1

Consider `C[C@H]1CC[C@@]2(OC1)O[C@H]1C[C@H]3[C@@H]4CC[C@@H]5C[C@@H](O[C@@H]6O[C@H](CO)[C@@H](O)[C@H](O)[C@H]6O[C@@H]6O[C@@H](CO)[C@H](O)[C@H](O)[C@H]6O)CC[C@]5(C)[C@H]4CC[C@]3(C)[C@H]1[C@@H]2C` (relative stereo) [ASPARANIN A], for which the IC50 (in general, the midpoint of a concentration-inhibition curve) worked out at 2.56 µg/mL (≈ 3.46 µM) in experiment [1]; 2.47 µg/mL (≈ 3.33 µM) in experiment [2]; 2.05 µg/mL (≈ 2.77 µM) in experiment [3]; 2.41 µg/mL (≈ 3.25 µM) in experiment [4]; 2.43 µg/mL (≈ 3.28 µM) in experiment [5].
On to `COc1cccc2c1C(=O)c1c(O)c3c(c(O)c1C2=O)C[C@@](O)(C(=O)CO)C[C@@H]3O[C@H]1C[C@H](N)[C@H](O)[C@H](C)O1` [DOXORUBICIN], for which the half-inhibitory concentration (IC50) in experiment [1] came to 0.12 µg/mL (≈ 0.221 µM); in experiment [2] it was 0.08 µg/mL (≈ 0.147 µM); in experiment [4] it was 0.03 µg/mL (≈ 0.0552 µM); in experiment [5], 0.18 µg/mL (≈ 0.331 µM).
Consider `C[C@H]1CC[C@@]2(OC1)O[C@H]1C[C@H]3[C@@H]4CC[C@@H]5C[C@@H](O[C@@H]6O[C@H](CO)[C@@H](O)[C@H](O)[C@H]6O[C@@H]6O[C@@H](CO)[C@H](O)[C@H](O)[C@H]6O)CC[C@]5(C)[C@H]4CC[C@]3(C)[C@@]1(O)[C@@H]2C` (relative stereo) [ASPAOLIGONIN A], for which the IC50 in experiment [1] amounted to 2.84 µg/mL (≈ 3.75 µM); in experiment [2], 2.59 µg/mL (≈ 3.42 µM); in experiment [3] it was 2.25 µg/mL (≈ 2.97 µM); in experiment [4] it was 2.53 µg/mL (≈ 3.34 µM); in experiment [5], 2.66 µg/mL (≈ 3.51 µM).
The matching figures for `C[C@H]1CC[C@@]2(OC1)O[C@H]1C[C@H]3[C@@H]4CC[C@@H]5C[C@@H](O[C@@H]6O[C@H](CO)[C@@H](O[C@@H]7O[C@@H](C)[C@H](O)[C@@H](O)[C@H]7O)[C@H](O)[C@H]6O[C@@H]6OC[C@@H](O)[C@H](O)[C@H]6O)CC[C@]5(C)[C@H]4CC[C@]3(C)[C@@]1(O)[C@@H]2C` (relative stereo) [ASPAOLIGONIN B]: 2.51 µg/mL (≈ 2.88 µM), 2.57 µg/mL (≈ 2.94 µM), 2.55 µg/mL (≈ 2.92 µM), 2.59 µg/mL (≈ 2.97 µM) and 2.73 µg/mL (≈ 3.13 µM).
